# Screens deposited in PubChem by The Scripps Research Institute Molecular Screening Center.
# DAGLB inh = blocks human DAGLB lipase activity; Q8NCG7; HEK293T DAGLB membrane lysate, EnzChek fluorogenic substrate; inhibition, % at 5.17 µM; 340,000 tested, 0.059% active; AID 504411; in the data active means inhibition above about 34%
# PLC-gamma1 inh = inhibitors of human phospholipase C gamma1; 370,000 tested, 0.84% active; P19174; purified PLC-gamma1, fluorogenic substrate, fluorescence; inhibition, % at 12.2 µM; AID 720700; in the data active means inhibition above about 9.5%
# Target sequence (P19174 whole entry, looked up): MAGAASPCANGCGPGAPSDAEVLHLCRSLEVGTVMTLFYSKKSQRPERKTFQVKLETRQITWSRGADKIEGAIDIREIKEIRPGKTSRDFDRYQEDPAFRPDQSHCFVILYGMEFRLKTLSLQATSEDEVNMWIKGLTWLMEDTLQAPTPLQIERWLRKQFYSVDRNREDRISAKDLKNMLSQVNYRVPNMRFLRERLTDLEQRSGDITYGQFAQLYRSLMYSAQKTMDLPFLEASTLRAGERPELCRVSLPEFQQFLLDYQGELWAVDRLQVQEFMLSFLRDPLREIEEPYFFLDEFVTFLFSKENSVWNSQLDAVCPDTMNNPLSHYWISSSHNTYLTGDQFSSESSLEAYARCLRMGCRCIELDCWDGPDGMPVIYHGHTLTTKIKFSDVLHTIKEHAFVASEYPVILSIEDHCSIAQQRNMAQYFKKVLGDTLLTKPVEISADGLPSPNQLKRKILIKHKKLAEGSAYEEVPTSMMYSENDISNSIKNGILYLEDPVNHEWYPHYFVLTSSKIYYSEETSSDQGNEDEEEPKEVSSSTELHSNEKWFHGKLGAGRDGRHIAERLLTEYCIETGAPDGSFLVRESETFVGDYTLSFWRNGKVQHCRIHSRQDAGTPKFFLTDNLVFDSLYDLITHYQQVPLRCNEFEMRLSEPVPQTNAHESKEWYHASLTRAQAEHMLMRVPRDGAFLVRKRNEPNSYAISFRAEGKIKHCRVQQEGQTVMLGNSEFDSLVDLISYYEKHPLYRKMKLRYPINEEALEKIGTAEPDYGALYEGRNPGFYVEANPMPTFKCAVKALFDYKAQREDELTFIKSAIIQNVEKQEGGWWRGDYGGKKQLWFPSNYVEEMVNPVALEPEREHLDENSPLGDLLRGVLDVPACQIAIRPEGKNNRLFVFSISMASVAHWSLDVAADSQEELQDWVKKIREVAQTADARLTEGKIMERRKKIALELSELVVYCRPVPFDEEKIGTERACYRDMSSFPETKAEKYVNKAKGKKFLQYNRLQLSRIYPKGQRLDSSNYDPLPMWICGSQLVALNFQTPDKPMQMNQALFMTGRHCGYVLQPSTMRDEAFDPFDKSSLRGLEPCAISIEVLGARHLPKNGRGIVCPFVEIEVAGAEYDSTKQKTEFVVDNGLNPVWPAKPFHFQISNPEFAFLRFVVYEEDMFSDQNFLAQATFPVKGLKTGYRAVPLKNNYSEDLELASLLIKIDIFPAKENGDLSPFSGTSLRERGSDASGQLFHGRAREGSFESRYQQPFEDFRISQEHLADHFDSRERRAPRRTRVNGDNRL
# TbMetRS inhib = Trypanosoma brucei MetRS inhibition; purified T. brucei MetRS, ATP depletion, Kinase-Glo luminescence; inhibition, % at 11.9 µM; 360,000 tested, 0.4% active;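 active means inhibition above a per-plate cutoff of the control wells' mean inhibition plus 3 SD, cut at about 5.5% in these data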
#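 Dosing: 11.9 µM compound single dose, 0.9% DMSO; Assay system: purified T. brucei MetRS enzyme; Measured by: Kinase-Glo luciferase luminescence reporting remaining unconsumed ATP; Schedule: 15 min plus 2 h at 25 °C.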
# PLCb3 inh = inhibitors of human phospholipase C beta3; Purified PLC-beta3, fluorogenic substrate, fluorescence; inhibition, % at 12.2 µM; 370,000 tested, 0.18% active; in the data active means inhibition above about 11%
# sPLA2-III inh = Inhibits HGIII-sPLA2 liposome hydrolysis, primary screen; Q9NZ20; QFRET BODIPY PC-A2 liposome hydrolysis, fluorescence; inhibition, % at 12.2 µM; 370,000 tested, 0.56% active; AID 743126;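 active means inhibition above mean plus 3 SD of compounds lying within the high and low control bounds, cut at about 19% in these data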
# Tb MetRS conf = confirmation of Trypanosoma brucei MetRS inhibitors. AID 624412. 1,400 tested, 93% active. shares compounds with TbMetRS inhib. inhibition, % at 11.9 µM. T. brucei MetRS enzyme, luminescence (ATP depletion); in the data active means inhibition above about 7%
# Jurkat cytotox = counter-screen for T. brucei MetRS inhibitors: Jurkat cell cytotoxicity; shares compounds with TbMetRS inhib; Jurkat cells viability, ATP luminescence; inhibition, % at 8.3 µM; 1,400 tested, 12% active; in the data active means inhibition above about 15%
# Tb MetRS inh FP = T. brucei MetRS inhibition, orthogonal assay | 1,400 tested, 44% active | purified T. brucei MetRS, fluorescence polarization | inhibition, % at 11.9 µM | shares compounds with TbMetRS inhib; in the data active means inhibition above about 17%
# A number is an active result; 0 = inactive; - = no result shown. Hits are enriched below; roughly 1.9% of the tested compounds scored in any of these assays.
SMILES,DAGLB inh,PLC-gamma1 inh,TbMetRS inhib,PLCb3 inh,sPLA2-III inh,Tb MetRS conf,Jurkat cytotox,Tb MetRS inh FP
O=C(OC12CCCN(C1)/C(=C/c1cccnc1)C2)c1cccc(F)c1 (stereo not given),-,0,-,0,0,-,-,-
Clc1ccc2nc(COc3ccccc3)[nH]c2c1,0,0,12,0,0,24,51,21
CC(C)C1CC(=O)NC(SCC(=O)Nc2ccc(Br)cc2)=C1C#N (stereo not given),0,0,12,0,0,18,0,0
OCC1(Cc2ccccc2Cl)CCN(C/C=C/c2ccccc2)CC1,0,0,7.2,0,0,19,0,0
C=CCNC(=O)CN(C(=O)Cc1cccc(OC(F)(F)F)c1)c1cccc(Br)c1,-,0,-,0,0,-,-,-
CC1CCc2cc(F)ccc2N1C(=O)CSc1nnc2c3cc(F)ccc3n(C)c2n1 (stereo not given),0,0,0,0,0,-,-,-
COc1cccc(CN=C2Nc3ccccc3CS2)c1,0,0,6.1,0,0,11,0,0
O=C(NCc1nc2ccccc2[nH]1)C1=C[C@H](c2ccc3c(c2)OCO3)C[C@H](OCc2ccc(CO)cc2)O1,0,0,54,0,0,90,0,60
O=C(NCc1nc2ccccc2[nH]1)C1=C[C@H](c2ccc3c(c2)OCO3)C[C@H](OCCCCO)O1,0,0,69,0,0,89,0,76
COc1ccc(-c2nnc(SC(C(=O)c3c[nH]c4ccccc34)c3ccccc3)n2N)cc1OC (stereo not given),0,0,16,0,0,28,0,18
O=C(CSc1nnc(-c2ccccc2F)n1C1CCCCC1)N1CCCC1,0,0,0,0,0,-,-,-
O=C(CSc1nc2ccccc2nc1N1CCOCC1)N1CCN(c2cccc(C(F)(F)F)c2)CC1,-,0,-,0,0,-,-,-
COc1ccc(OC)c(-n2c(SCC(=O)NCc3ccco3)nnc2-c2c[nH]c3ccccc23)c1,0,0,9.5,0,0,21,0,0
COc1cccc(N=Nc2c(=O)[nH]n3c(=O)c4c([nH]c23)CCC4)c1,0,0,0,0,0,-,-,-
Cc1ccc2nc(-c3cccc(NC(=O)c4ccco4)c3)[nH]c2c1,0,0,6.0,0,0,9.1,0,56
Cc1ccc(SCCC(=O)N/N=C/c2cccnc2)cc1,0,0,11,0,0,32,0,21
COc1ccccc1CN=C1Nc2ccccc2CS1,0,0,13,0,0,32,0,0
O=C(NCc1nc2ccccc2[nH]1)C1=C[C@@H](c2ccccc2)C[C@@H](OCc2ccc(CO)cc2)O1,0,0,77,0,0,104,0,84
O=C1CCc2cc(S(=O)(=O)N3CCN(c4ccccc4Cl)CC3)ccc2N1,-,0,-,0,0,-,-,-
Cc1nnc(SCc2nc3ccccc3[nH]2)s1,0,0,0,0,0,-,-,-
O=C(C[C@H]1C(=O)N(c2ccccc2)C[C@@H]1Cc1ccccc1)Nc1ccc(Br)cc1,0,0,7.6,0,0,18,0,0
Cn1c(=O)c(=O)n(C)c2cc(S(=O)(=O)N3CCN(Cc4ccc(F)cc4)CC3)ccc21,-,0,-,0,0,-,-,-
CCCNC(=O)N1CC[C@H]2[C@@H]1c1cc(-c3ccc(F)cc3)ccc1N(C)[C@H]2CO,-,0,-,0,0,-,-,-
CC(CCN1CCC(C(O)(c2ccccc2)c2ccccc2)CC1)Oc1ccc(C#N)c(F)c1 (stereo not given),-,0,-,0,0,-,-,-
CCOC1=C2[C@H](c3ccccc3)N(S(=O)(=O)c3ccc(C)cc3)[C@H](C(C)C)[C@H]2C(C#N)(C#N)C(C#N)(C#N)C1,-,0,-,0,0,-,-,-
SMILES,DAGLB inh,PLC-gamma1 inh,TbMetRS inhib,PLCb3 inh,sPLA2-III inh,Tb MetRS conf,Jurkat cytotox,Tb MetRS inh FP
c1ccc2[nH]c(CSc3nc4ccccc4s3)nc2c1,0,0,8.1,0,0,20,0,0
Nc1ncnc2nc(SCCOc3ccc(Cl)cc3)[nH]c12,0,0,5.7,0,0,14,0,0
COc1ccc(Cn2ccc3ccc(-c4ccc5ccn(Cc6ccc(C#N)cc6)c5c4)cc32)cc1,-,0,-,0,0,-,-,-
COc1ccccc1N1CCN(/N=C/c2cccc(OC)c2OC)CC1,0,0,0,0,0,-,-,-
C[C@@H]1COc2cc(N3CCSCC3)ccc2S(=O)(=O)N1C,-,0,-,0,0,-,-,-
O=C(Nc1cccc(Cl)c1)c1ccc(-n2cncn2)c([N+](=O)[O-])c1,0,0,42,0,0,66,0,37
O=C(Cc1ccc(Br)cc1)N/N=C/c1ccc(-c2cccc(C(=O)O)c2)o1,0,0,6.9,0,0,16.1,0,0
CCN(C(=O)CSc1nnc(Nc2cccc(C)c2C)s1)C1CCS(=O)(=O)C1 (stereo not given),0,0,0,0,0,-,-,-
Cc1ccc(C(=O)NNC(=O)c2ccc(-n3cncn3)c([N+](=O)[O-])c2)cc1,0,0,11,0,0,41,0,20
O=C(O)c1ccccc1/C=N/NC(=O)C1CCCCC1,0,0,0,0,0,-,-,-
COc1ccc(NC(=O)CN(C)C(=O)c2oc3c(ccc4ccccc43)c2C)cc1,0,0,6.4,0,0,22.8,0,0
O=C(NCc1ccccc1)N1CCN(Cc2nc3ccccc3c(=O)[nH]2)CC1,-,0,-,0,0,-,-,-
COC(=O)c1cc2c(c3c4ccccc4n(S(=O)(=O)c4ccc(OC)cc4)c13)C(=O)N(Cc1ccc(N(C)C)cc1)C2,-,0,-,0,0,-,-,-
O=C(CCN1C(=O)/C(=C/c2ccc(Cl)cc2)SC1=S)Nc1cccc(C(=O)O)c1,0,0,0,0,0,-,-,-
C=CCO[C@H]1CN(C(=O)OC)[C@@H]2C[C@H]1Oc1ccccc12,-,0,-,0,0,-,-,-
O=C(C(=O)N1CCN(c2ccccc2Cl)CC1)c1c[nH]c2ccccc12,0,0,12.9,0,0,24.1,18.0,0
COCCN(C(=O)c1csnn1)C(C(=O)NC1CCCCC1)c1ccccc1 (stereo not given),0,0,0,0,0,-,-,-
Cc1nc(NC(=O)C2CC2)sc1C(=O)Nc1ccccc1,0,0,0,0,0,-,-,-
O=C(Nc1ccc(Cl)cc1)c1ccc(-n2cncn2)c([N+](=O)[O-])c1,0,0,42,0,0,62,0,33
O=C(Cc1nc2ccccc2[nH]1)c1ccc(Br)cc1,0,0,11,0,0,0,0,0
Nc1ccc(C(=O)OCC(=O)N2c3ccccc3Sc3ccccc32)cc1[N+](=O)[O-],0,0,0,0,0,-,-,-
O=C(Nc1ccc(C(=O)O)cc1)/C(=C\C=C\c1ccccc1)NC(=O)c1cccc(Br)c1,0,0,12,0,0,20,0,23
CCOc1ccc(S(=O)(=O)Nc2c(C)n(C)n(-c3ccccc3)c2=O)cc1,0,0,0,0,0,-,-,-
